GRIN3A LBD mod: binders of NR3A ligand-binding domain, primary screen, biophysical, differential scanning fluorimetry, uHTS | Glutamate receptor ionotropic, NMDA 3A (GRIN3A) ligand-binding domain | NR3A LBD differential scanning fluorimetry, Tm shift; 0% = protein alone, 100% = glycine-bound protein | 2.5% of 340,000 active | Tm shift relative to glycine control, % at 25 µM | AID 1259313, 2017;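 active means melting temperature shift of at least 10% of the positive control shift, at one fixed dose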
CHOP inh: inhibitors of CHOP promoter induction, primary screen, cell-based, unfolded protein response, luciferase reporter; inhibition, % at 10 µM; CHO-K1 CHOP-promoter luciferase, tunicamycin-induced, 15-18 h; AID 2732, 2010; 3.8% of 220,000 active;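 active means compounds that reduced the stress-induced luciferase reporter signal by more than about 70% of percent inhibition, limit read from the data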;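 further: 0% = tunicamycin plus vehicle and 100% = wells without tunicamycin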
EBV gp42 block: Epstein-Barr virus gp42 inhibitors, primary screen, biochemical, uHTS, fluorescence polarization; inhibition, % (tested at 21.74 µM); 0.42% of 220,000 active; Fluorescence polarization binding assay, mP read-out; Glycoprotein 42 (Epstein-Barr virus (strain AG876)), Q1HVG2; in the data active means inhibition above about 50%
Target sequence (Q1HVG2 whole entry, looked up): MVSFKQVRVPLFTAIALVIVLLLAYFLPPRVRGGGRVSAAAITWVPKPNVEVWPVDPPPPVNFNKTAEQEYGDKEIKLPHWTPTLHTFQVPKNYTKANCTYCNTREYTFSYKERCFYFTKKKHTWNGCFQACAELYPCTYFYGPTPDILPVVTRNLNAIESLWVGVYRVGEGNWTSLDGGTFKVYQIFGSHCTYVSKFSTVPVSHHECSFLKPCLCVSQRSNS
MPTP block: mitochondrial permeability transition pore inhibitors, primary screen, biochemical, isolated mouse mitochondria, absorbance | Ca2+ swelling absorbance, 30 min | 1.4% of 360,000 active | inhibition, % at 10 µM;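 active means inhibition of 50% or more, scaled per plate between neutral and stimulator controls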;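 further: 0% = DMSO wells given calcium and 100% = 1 mM EGTA wells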
TbMetRS inhib: T. brucei MetRS inhibitors, primary screen, biochemical, luminescence. methionyl-tRNA synthetase (Trypanosoma brucei brucei). purified T. brucei MetRS, ATP depletion, Kinase-Glo luminescence. inhibition, % at 11.9 µM. 0.4% of 360,000 active. AID 624268, 2012;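 active means inhibition above a per-plate cutoff of the control wells' mean inhibition plus 3 SD, cut at about 5.5% in these data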;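 further: 0% = DMSO wells median and 100% = median of wells with control inhibitor compound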
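Material – parasite MetRS enzyme · Medium – HEPES-MgCl2-KCl buffer plus DTT, spermine, BSA, pyrophosphatase · Reagent – ATP, methionine and E. coli bulk tRNA substrates · Times – 15 min enzyme-compound preincubation, 2 h reaction, 10 min detection, 25 °C · Measured by – luminescence of leftover ATP · Evaluation – percent inhibition relative to median high and low control wells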
WT yeast gro inh: growth inhibition of WT strain, primary screen, mitochondrial fusion inhibitor project, WT and mutant strains, chemical genetic. 2.1% of 190,000 active. inhibition, % at 10 µM. mitochondrial fusion phenotypic screen; in the data active means inhibition above about 58%; tested in S. cerevisiae
The depositor's hits bear a star; / = no result shown. Compounds with a hit are over-represented: about 6.4% of the library has one in this group of screens.

SMILES | GRIN3A LBD mod | CHOP inh | EBV gp42 block | MPTP block | TbMetRS inhib | WT yeast gro inh
CCOc1ccc(C(C)NC(=O)C2CCCC2)cc1 (stereo not given) | 0 | 7 | -12 | -2 | 0 | -5
O=C(CCn1c(=O)c2cccn2c2cccnc21)NCc1cccc(Cl)c1 | 10* | / | / | -2 | 0 | /
CCN(CC(=O)Nc1ccc(NC(C)=O)cc1)C(=O)/C=C/c1cn(-c2ccccc2)nc1-c1ccc(F)cc1 | 14* | / | / | 1 | 0 | /
CCN(CC)c1ccc(-n2c(O)c(C=C3N=c4ccccc4=N3)sc2=S)cc1 | -6 | 28 | -6 | 1 | 0 | 1
COc1ccc(-c2sc3ccccc3c2-c2ccc(O)cc2)cc1 | 14* | / | / | 2 | 0 | /
Clc1ccc(/C=N/N2CCN(Cc3ccccc3Cl)CC2)cc1 | 2 | 20 | -2 | 4 | 0 | 66*
COCCCN1C(=O)C(CC(=O)NCc2ccco2)CC(C(=O)N2CCOCC2)=C1C (stereo not given) | / | / | / | 0 | 0 | /
Cc1ccc(/C=C2\SC(=S)N(CCC(=O)NNC(=O)c3ccccc3O)C2=O)cc1 | 16* | / | / | 4 | 0 | /
CN1CCN(S(=O)(=O)c2ccc(NC(=O)c3ccc(Br)s3)cc2)CC1 | 29* | 24 | -1 | 1 | 1 | 24
CN(CCOc1ccc(Cl)cc1)C(=O)CNS(=O)(=O)c1ccc(N(C)C)c([N+](=O)[O-])c1 | -9 | / | / | -4 | 0 | /
Cc1cccc(NC(=O)Nc2ccc(C)cc2Br)c1 | -9 | 90* | 2 | 13 | 1 | 10
O=C(/C=C/c1cccc(Cl)c1)Nn1c(-c2cccs2)nc2ccccc2c1=O | 17* | 17 | 1 | 11 | 0 | -8
CC1CCN(S(=O)(=O)c2csc(C(=O)Nc3ccccc3)c2)CC1 | -13 | 77* | 8 | 14 | 0 | 0
O=C(CCN1CCCC1=O)NC1CCCc2c1cnn2-c1ccccc1F (stereo not given) | 3 | / | / | -1 | 0 | /
O=C(N/N=C/c1ccsc1)c1c[nH]c2ccccc12 | 31* | / | / | -2 | 1 | /
COc1c(C)oc2cc(O)ccc2c1=O | 1 | 11 | 15 | -1 | -1 | 19
COc1ccc(NC(=S)N(Cc2cccc(Br)c2)CC2CCC(C(=O)O)CC2)cc1 (stereo not given) | 12* | 2 | -4 | -1 | -1 | 1
CC(C)CN(C(=O)CCc1ccccc1Cl)c1c(N)n(Cc2ccccc2)c(=O)[nH]c1=O | 2 | / | / | 0 | 0 | /
Nc1nc(CSc2nnnn2-c2ccccc2)nc(N2CCCc3ccccc32)n1 | -12 | 63 | -9 | 1 | 0 | 60*
Cc1cc[n+](C2=C([O-])c3ccccc3C(=O)/C2=N\S(=O)(=O)c2cccs2)cc1C | 0 | -29 | -4 | -2 | 0 | 15
CCOC(=O)c1ccc2nc(NC(=O)c3cccs3)sc2c1 | 42* | -59 | -23 | 2 | 0 | 8
COc1ccc(CNC(=S)NC(C)CCc2ccccc2)cc1 (stereo not given) | -2 | 18 | 1 | 10 | 0 | 71*
O=[N+]([O-])c1ccc2nc(C(O)C(O)c3nc4ccc([N+](=O)[O-])cc4[nH]3)[nH]c2c1 (stereo not given) | -12 | / | / | 0 | 1 | /
OCCNc1nc(Nc2ccccc2OC(F)(F)F)nc(N2CCCC2)n1 | -2 | / | / | -2 | 0 | /
COc1ccc(-c2ccc3[nH]c4c(c3c2)CCN2C(=O)[C@@H]([C@H](C)O)[C@@H](N(C)C(=O)Nc3ccccc3)C[C@@H]42)cc1 | / | / | / | -2 | -1 | /
SMILES | GRIN3A LBD mod | CHOP inh | EBV gp42 block | MPTP block | TbMetRS inhib | WT yeast gro inh
Nc1cc2c3c(cccc3c1)C(=O)N(CCN1CCCC1)C2=O | 0 | 28 | 95* | -2 | 0 | /
N#Cc1ccc(-c2ccc(F)cc2)nc1Oc1ccc(F)cc1 | -2 | 81* | -1 | 1 | 0 | -7
CC(=O)N(Cc1ccc(F)cc1)C1=C(NCCc2ccccc2)C(=O)c2ccccc2C1=O | -1 | / | 4 | 1 | -2 | 83*
CCOC(=O)c1c(NC(C)=O)sc2c(O)cccc12 | 2 | 33 | -10 | 8 | 0 | 8
NC(=O)c1ccccc1NC(=O)CN1CCOCC1 | 1 | 13 | 5 | -1 | 0 | -4
O=S(=O)(c1ccc2c(c1)C(=NO)c1cc(S(=O)(=O)N3CCCCC3)ccc1-2)N1CCCCC1 | 2 | / | 2 | 18 | 0 | -4
CC(=O)Nn1cc2c(c1-c1ccccc1)c(=O)n(C)c(=O)n2C | 0 | 46 | 1 | 0 | -1 | 0
O/N=C/c1cc(Br)cc(Br)c1OCc1ccccc1 | -12 | 92* | -3 | 13 | 0 | 60*
COC(=O)c1cc(Cl)c(NC(=O)c2ccc(C(C)(C)C)cc2)cc1OC | 2 | 89* | 6 | 0 | -1 | 22
O=C(NCCOc1nc(N2CCCCC2)nc(N2CCCCC2)n1)Nc1ccccc1 | -4 | 63 | 0 | 14 | 0 | 13
CC(C)(C)c1nc2sc3c(c2c(=O)o1)CCCC3 | 0 | 79* | -14 | -1 | 0 | 17
Cc1ccccc1-n1c(SCC(=O)N/N=C/c2c(C)nn(-c3ccccc3)c2C)nc2ccccc2c1=O | 20* | 34 | -1 | -1 | -1 | 19
COc1ccc(C(=O)c2cnc(/N=C/N(C)C)s2)cc1 | 1 | -10 | -18 | 0 | -2 | 5
C/C(=N\Nc1ccc([N+](=O)[O-])cc1)c1ccc(N2CCOCC2)cc1 | 8 | -8 | -9 | 6 | 0 | /
C#Cc1ccc([C@@H]2C=C(C(=O)NC3CC3)O[C@H](OCc3ccc(CO)cc3)C2)cc1 | -1 | / | / | -1 | 0 | /
Cc1cc(-c2ccccc2)n[nH]1 | 0 | 7 | 0 | -1 | -1 | 5
Cc1cc(/C=N/Nc2ncnc(N)c2[N+](=O)[O-])c(C)n1-c1ccccc1 | -5 | 83* | -12 | -1 | 0 | /
O=C(N/N=C/c1ccc(F)cc1)c1cc(-c2ccco2)nc2ccccc12 | -4 | 31 | 83* | 0 | 0 | 19
CC1(C)CC(=O)C(C=NCC2CCCO2)=C(O)C1 (stereo not given) | 1 | -10 | -20 | -2 | 0 | 1
Cc1ccc(C(=O)c2cccc(N)c2)cc1C | 1 | 79* | 1 | 2 | 0 | -12
